# In paper PMC6988732 (The Biochemical journal, 2013):
# Key:
# Format in all cases: cell-based
# [1] = biological target: full-length PKCθ T243A (Mus musculus, UniProt Q02111, T243A); experiment: Membrane translocation in HEK-293 cells; conditions: 50 nM PMA, 2 h
# [2] = biological target: GFP–PKCθ W253G (Mus musculus, UniProt Q02111, W253G); experiment: Confocal translocation in living LNCaP cells
# How it was run: (§1)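 Mouse full-length PKCθ (wild-type or C1B point mutant) carrying a C-terminal EGFP tag via a GGNSGG spacer, transfected into LNCaP prostate cancer cells. Living cells were exposed to PMA and imaged by confocal microscopy over a time course. Membrane/cytoplasm intensity ratios were quantified from the images; means ± S.E.M., with images typical of three to four independent experiments.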
# [3] = biological target: GFP–PKCθ wild-type (Mus musculus, UniProt Q02111); experiment: Confocal translocation in living LNCaP cells
# How it was run: as §1
# [4] = biological target: full-length PKCθ L255G (Mus musculus, UniProt Q02111, L255G); experiment: Membrane translocation in HEK-293 cells; conditions: 50 nM PMA, 2 h
# [5] = biological target: GFP–PKCθ Q258G (Mus musculus, UniProt Q02111, Q258G); experiment: Confocal translocation in living LNCaP cells
# How it was run: as §1
# [6] = biological target: GFP–PKCθ T243A (Mus musculus, UniProt Q02111, T243A); experiment: Confocal translocation in living LNCaP cells
# How it was run: as §1
# [7] = biological target: full-length PKCθ Q258G (Mus musculus, UniProt Q02111, Q258G); experiment: Membrane translocation in HEK-293 cells; conditions: 50 nM PMA, 2 h
# [8] = biological target: GFP–PKCθ L255G (Mus musculus, UniProt Q02111, L255G); experiment: Confocal translocation in living LNCaP cells
# How it was run: as §1
# [9] = biological target: full-length PKCθ Y239A (Mus musculus, UniProt Q02111, Y239A); experiment: Membrane translocation in HEK-293 cells; conditions: 50 nM PMA, 2 h
# [10] = biological target: GFP–PKCθ Y239A (Mus musculus, UniProt Q02111, Y239A); experiment: Confocal translocation in living LNCaP cells
# How it was run: as §1
# [11] = biological target: full-length PKCθ W253G (Mus musculus, UniProt Q02111, W253G); experiment: Membrane translocation in HEK-293 cells; conditions: 50 nM PMA, 2 h
# [12] = 100 nM PMA (second block, r6-r8), 5 min
# [13] = 100 nM PMA (second block, r6-r8), 10 min
# [14] = 100 nM PMA (second block, r6-r8), 20 min
# [15] = 100 nM PMA as printed (first block, r3-r5), 5 min
# [16] = 100 nM PMA as printed (first block, r3-r5), 10 min
# [17] = 100 nM PMA as printed (first block, r3-r5), 20 min
# Chain of GFP–PKCθ L255G (Q02111 whole entry L255G): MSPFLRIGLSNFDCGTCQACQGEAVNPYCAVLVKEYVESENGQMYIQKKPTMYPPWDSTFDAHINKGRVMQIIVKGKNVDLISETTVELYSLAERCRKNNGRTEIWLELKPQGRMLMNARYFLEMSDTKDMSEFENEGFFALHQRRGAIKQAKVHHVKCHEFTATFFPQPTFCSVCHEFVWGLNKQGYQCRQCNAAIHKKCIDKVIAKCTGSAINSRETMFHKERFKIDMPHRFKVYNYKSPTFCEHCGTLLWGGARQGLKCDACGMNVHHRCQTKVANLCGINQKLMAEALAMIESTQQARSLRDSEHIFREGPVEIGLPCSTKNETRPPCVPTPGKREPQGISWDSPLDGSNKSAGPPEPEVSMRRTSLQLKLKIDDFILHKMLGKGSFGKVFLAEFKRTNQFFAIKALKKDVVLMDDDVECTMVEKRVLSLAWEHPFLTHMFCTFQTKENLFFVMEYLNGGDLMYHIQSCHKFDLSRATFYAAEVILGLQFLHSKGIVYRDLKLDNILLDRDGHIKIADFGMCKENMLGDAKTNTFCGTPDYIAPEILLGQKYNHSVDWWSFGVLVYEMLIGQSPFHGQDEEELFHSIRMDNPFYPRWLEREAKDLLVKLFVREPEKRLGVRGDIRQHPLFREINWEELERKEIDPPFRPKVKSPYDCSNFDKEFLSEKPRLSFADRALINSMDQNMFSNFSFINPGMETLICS
# Chain of GFP–PKCθ W253G (Q02111 whole entry W253G): as the sequence (Q02111 whole entry L255G) above, with W253G, G255L counted along it
# Chain of GFP–PKCθ T243A (Q02111 whole entry T243A): as the sequence (Q02111 whole entry L255G) above, with T243A, G255L counted along it
# Chain of GFP–PKCθ Y239A (Q02111 whole entry Y239A): as the sequence (Q02111 whole entry L255G) above, with Y239A, G255L counted along it
# Chain of GFP–PKCθ wild-type (Q02111 whole entry): as the sequence (Q02111 whole entry L255G) above, with G255L counted along it
# Chain of GFP–PKCθ Q258G (Q02111 whole entry Q258G): as the sequence (Q02111 whole entry L255G) above, with G255L, Q258G counted along it
# Chain of full-length PKCθ L255G (Q02111 whole entry L255G): as the sequence (Q02111 whole entry L255G) above
# Chain of full-length PKCθ W253G (Q02111 whole entry W253G): as the sequence (Q02111 whole entry L255G) above, with W253G, G255L counted along it
# Chain of full-length PKCθ T243A (Q02111 whole entry T243A): as the sequence (Q02111 whole entry L255G) above, with T243A, G255L counted along it
# Chain of full-length PKCθ Y239A (Q02111 whole entry Y239A): as the sequence (Q02111 whole entry L255G) above, with Y239A, G255L counted along it
# Chain of full-length PKCθ Q258G (Q02111 whole entry Q258G): as the sequence (Q02111 whole entry L255G) above, with G255L, Q258G counted along it
structure (smiles),measurement,setting,value
CCCCCCCCCCCCCC(=O)O[C@@H]1[C@@H](C)[C@@]2(O)[C@@H](C=C(CO)C[C@]3(O)C(=O)C(C)=C[C@@H]23)[C@@H]2C(C)(C)[C@]12OC(C)=O [PMA],reduction in membrane translocation compared with the wild-type,[1],12.5%
same,"Membrane/cytoplasmic intensity ratio, PKCθ W253G","[2]; 10 nM PMA, 5 min",1.0 ± 0.1
same,"Membrane/cytoplasmic intensity ratio, PKCθ W253G","[2]; 10 nM PMA, 10 min",1.1 ± 0.1
same,"Membrane/cytoplasmic intensity ratio, PKCθ W253G","[2]; 10 nM PMA, 20 min",1.2 ± 0.2
same,"Membrane/cytoplasmic intensity ratio, PKCθ W253G",[2]; [12],1.9 ± 0.4
same,"Membrane/cytoplasmic intensity ratio, PKCθ W253G",[2]; [13],3.0 ± 0.7
same,"Membrane/cytoplasmic intensity ratio, PKCθ W253G",[2]; [14],2.6 ± 0.6
same,"Membrane/cytoplasmic intensity ratio, PKCθ W253G",[2]; [15],11.4 ± 3.6
same,"Membrane/cytoplasmic intensity ratio, PKCθ W253G",[2]; [16],12.7 ± 3.9
same,"Membrane/cytoplasmic intensity ratio, PKCθ W253G",[2]; [17],13.2 ± 5.0
same,"Membrane/cytoplasmic intensity ratio, PKCθ WT","[3]; 10 nM PMA, 5 min",1.0 ± 0.1
same,"Membrane/cytoplasmic intensity ratio, PKCθ WT","[3]; 10 nM PMA, 10 min",1.0 ± 0.1
same,"Membrane/cytoplasmic intensity ratio, PKCθ WT","[3]; 10 nM PMA, 20 min",1.2 ± 0.4
same,time to marked translocation to the plasma membrane,[3]; 100 nM PMA,≤ 2 min
same,"Membrane/cytoplasmic intensity ratio, PKCθ WT",[3]; [12],8.1 ± 1.2
same,"Membrane/cytoplasmic intensity ratio, PKCθ WT",[3]; [13],6.5 ± 0.7
same,"Membrane/cytoplasmic intensity ratio, PKCθ WT",[3]; [14],5.4 ± 0.5
same,"Membrane/cytoplasmic intensity ratio, PKCθ WT",[3]; [15],14.5 ± 2.2
same,"Membrane/cytoplasmic intensity ratio, PKCθ WT",[3]; [16],11.3 ± 2.1
same,"Membrane/cytoplasmic intensity ratio, PKCθ WT",[3]; [17],12.1 ± 2.2
same,reduction in membrane translocation compared with the wild-type,[4],19.4%
same,"Membrane/cytoplasmic intensity ratio, PKCθ Q258G","[5]; 10 nM PMA, 5 min",1.2 ± 0.1
same,"Membrane/cytoplasmic intensity ratio, PKCθ Q258G","[5]; 10 nM PMA, 10 min",1.1 ± 0.1
same,"Membrane/cytoplasmic intensity ratio, PKCθ Q258G","[5]; 10 nM PMA, 20 min",1.1 ± 0.0
same,"Membrane/cytoplasmic intensity ratio, PKCθ Q258G",[5]; [12],1.0 ± 0.0
same,"Membrane/cytoplasmic intensity ratio, PKCθ Q258G",[5]; [13],1.1 ± 0.0
same,"Membrane/cytoplasmic intensity ratio, PKCθ Q258G",[5]; [14],1.1 ± 0.0
same,"Membrane/cytoplasmic intensity ratio, PKCθ Q258G",[5]; [15],1.2 ± 0.1
same,"Membrane/cytoplasmic intensity ratio, PKCθ Q258G",[5]; [16],2.0 ± 0.3
same,"Membrane/cytoplasmic intensity ratio, PKCθ Q258G",[5]; [17],2.1 ± 0.4
same,plasma membrane translocation response,"[5]; 100 nM PMA, by 20 min",little response
same,plasma membrane translocation response,"[5]; 1000 nM PMA, later times",partial translocation
same,"Membrane/cytoplasmic intensity ratio, PKCθ T243A","[6]; 10 nM PMA, 5 min",1.0 ± 0.0
same,"Membrane/cytoplasmic intensity ratio, PKCθ T243A","[6]; 10 nM PMA, 10 min",1.3 ± 0.2
same,"Membrane/cytoplasmic intensity ratio, PKCθ T243A","[6]; 10 nM PMA, 20 min",1.7 ± 0.1
same,time by which translocation was largely complete,[6]; 100 nM PMA,≤ 5 min
same,"Membrane/cytoplasmic intensity ratio, PKCθ T243A",[6]; [12],3.6 ± 1.1
same,"Membrane/cytoplasmic intensity ratio, PKCθ T243A",[6]; [13],3.7 ± 0.8
same,"Membrane/cytoplasmic intensity ratio, PKCθ T243A",[6]; [14],3.1 ± 0.6
same,"Membrane/cytoplasmic intensity ratio, PKCθ T243A",[6]; [15],10.3 ± 1.9
same,"Membrane/cytoplasmic intensity ratio, PKCθ T243A",[6]; [16],9.9 ± 1.5
same,"Membrane/cytoplasmic intensity ratio, PKCθ T243A",[6]; [17],7.4 ± 1.5
same,reduction in membrane translocation compared with the wild-type,[7],21.6%
same,"Membrane/cytoplasmic intensity ratio, PKCθ L255G","[8]; 10 nM PMA, 5 min",1.1 ± 0.1
same,"Membrane/cytoplasmic intensity ratio, PKCθ L255G","[8]; 10 nM PMA, 10 min",1.1 ± 0.1
same,"Membrane/cytoplasmic intensity ratio, PKCθ L255G","[8]; 10 nM PMA, 20 min",1.1 ± 0.0
same,"Membrane/cytoplasmic intensity ratio, PKCθ L255G",[8]; [12],1.3 ± 0.1
same,"Membrane/cytoplasmic intensity ratio, PKCθ L255G",[8]; [13],1.6 ± 0.2
same,"Membrane/cytoplasmic intensity ratio, PKCθ L255G",[8]; [14],2.3 ± 0.4
same,"Membrane/cytoplasmic intensity ratio, PKCθ L255G",[8]; [15],4.8 ± 1.5
same,"Membrane/cytoplasmic intensity ratio, PKCθ L255G",[8]; [16],6.0 ± 1.2
same,"Membrane/cytoplasmic intensity ratio, PKCθ L255G",[8]; [17],7.2 ± 1.9
same,reduction in membrane translocation compared with the wild-type,[9],17.1%
same,"Membrane/cytoplasmic intensity ratio, PKCθ Y239A","[10]; 10 nM PMA, 5 min",1.1 ± 0.0
same,"Membrane/cytoplasmic intensity ratio, PKCθ Y239A","[10]; 10 nM PMA, 10 min",1.1 ± 0.1
same,"Membrane/cytoplasmic intensity ratio, PKCθ Y239A","[10]; 10 nM PMA, 20 min",1.0 ± 0.0
same,"Membrane/cytoplasmic intensity ratio, PKCθ Y239A",[10]; [12],1.7 ± 0.4
same,"Membrane/cytoplasmic intensity ratio, PKCθ Y239A",[10]; [13],2.3 ± 0.8
same,"Membrane/cytoplasmic intensity ratio, PKCθ Y239A",[10]; [14],2.3 ± 0.5
same,"Membrane/cytoplasmic intensity ratio, PKCθ Y239A",[10]; [15],3.8 ± 1.8
same,"Membrane/cytoplasmic intensity ratio, PKCθ Y239A",[10]; [16],4.2 ± 1.6
same,"Membrane/cytoplasmic intensity ratio, PKCθ Y239A",[10]; [17],5 ± 0.4
same,reduction in membrane translocation compared with the wild-type,[11],14.8%
